Activity calls are given as the source filed them. The rule behind the calls is not given here.
Key:
[1] = Selectivity for inhibition of CYP3A4 (unknown origin) to IC50 for inhibition of CETP in human plasma
[2] = 1-Octanol-phosphate buffered saline partition coefficient, log D of compound at […] by tandem mass spectrometry method; type: physicochemical
[3] = system: Syrian golden hamster; assay: Inhibition of CETP in Syrian hamster blood at 0.3 to 10 mg/kg, po dosed once daily for 2 weeks and measured 24 hrs post last dose; type: functional, organism-based; conditions: Mesocricetus auratus
[4] = molecular target: T1, Cytochrome P450 3A4 (Homo sapiens, UniProt P08684); assay: Inhibition of CYP3A4 (unknown origin) in the presence of midozolam; type: ADME
T1 sequence (P08684 whole entry): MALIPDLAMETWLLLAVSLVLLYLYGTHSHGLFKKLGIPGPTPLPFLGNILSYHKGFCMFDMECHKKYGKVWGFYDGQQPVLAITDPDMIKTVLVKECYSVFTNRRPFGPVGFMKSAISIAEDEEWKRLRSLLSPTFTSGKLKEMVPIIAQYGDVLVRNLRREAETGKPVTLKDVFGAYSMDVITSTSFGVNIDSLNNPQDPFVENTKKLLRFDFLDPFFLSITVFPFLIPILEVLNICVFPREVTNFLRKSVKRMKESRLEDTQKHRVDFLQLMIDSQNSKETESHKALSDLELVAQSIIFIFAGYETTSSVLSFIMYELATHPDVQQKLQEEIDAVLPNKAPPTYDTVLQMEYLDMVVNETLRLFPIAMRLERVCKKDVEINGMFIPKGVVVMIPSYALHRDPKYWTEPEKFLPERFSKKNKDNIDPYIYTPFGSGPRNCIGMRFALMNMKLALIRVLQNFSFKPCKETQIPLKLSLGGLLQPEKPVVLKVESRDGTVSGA

[5] = system: Syrian golden hamster; assay: Reduction in LDL cholesterol level in Syrian hamster plasma at 0.3 and 10 mg/kg, po dosed once daily for 2 weeks and measured 24 hrs post last dose by HPLC size exclusion chromatography method; type: functional, organism-based; conditions: Mesocricetus auratus
Procedure, shortened: (§1)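 Chow-fed hamsters gavaged once daily in the morning for 2 weeks (0.3, 1, 3, 10 mg/kg; vehicle 10 mL/kg). Blood is drawn from the abdominal vein under isoflurane 24 h post last dose, after a 16 h fast. Lipoprotein cholesterol is measured by Superose 6 HPLC with online enzymatic detection at 580 nm, standardized to control plasma. Mean ± SEM, n=6, Dunnett test.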

[6] = system: Plasma; assay: Protein binding in human plasma using [14C]-labeled compound after 3 hrs by scintillation counting based ultracentrifugation method; type: ADME, cell-free
Procedure, shortened: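 Human plasma spiked with [14C]-labelled compound at 50−10000 ng/mL, then ultracentrifuged 3 h at 37 °C at 306000g. Supernatant radioactivity is counted by scintillation. Bound fraction = (total − supernatant)/total.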

[7] = system: Hamster; assay: Ex vivo inhibition of CETP activity in hamster hypertriglyceridemia model treated with 100 mg/kg, iv Triton WR-1339 dosed 5 hrs post compound dose measured every 15 mins for 120 mins by fluorescence method; type: functional, organism-based; conditions: Cricetinae
Procedure, shortened: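 Chow-fed hamsters given a single gavage dose of compound or vehicle. Triton WR-1339 (100 mg/kg) or saline is given iv 5 h later, and plasma is taken 3 h after that. Plasma (final 80%) is mixed with fluorescent donor in 50 mM Tris-HCl pH 7.4, 150 mM NaCl, 2 mM EDTA. Ex/em 485/535 nm, read every 15 min for 120 min at 37 °C. Activity is the 30–90 min slope. Five animals per group.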

[8] = system: Serum; assay: Drug uptake in triglyceride rich lipoprotein fraction of human serum from human donors with normal triglyceride levels (<150 mg/dL) by LC-MS/MS method; type: ADME, cell-free
Procedure, shortened: (§2)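 Pooled unfasted human serum (mean TG 122, 347 or 958 mg/dL) spiked with inhibitor to 500 ng/mL, 37 °C, 1 h. NaBr density-gradient ultracentrifugation, 18.5 h at 15 °C. Acetonitrile precipitation, glyburide internal standard, LC-MS/MS in duplicate. Result given as % of total across pools.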

[9] = molecular target: Cytochrome P450 2C9 (Homo sapiens, UniProt P11712); assay: Inhibition of CYP2C9 (unknown origin); type: ADME
Cytochrome P450 2C9, sequence (P11712 whole entry): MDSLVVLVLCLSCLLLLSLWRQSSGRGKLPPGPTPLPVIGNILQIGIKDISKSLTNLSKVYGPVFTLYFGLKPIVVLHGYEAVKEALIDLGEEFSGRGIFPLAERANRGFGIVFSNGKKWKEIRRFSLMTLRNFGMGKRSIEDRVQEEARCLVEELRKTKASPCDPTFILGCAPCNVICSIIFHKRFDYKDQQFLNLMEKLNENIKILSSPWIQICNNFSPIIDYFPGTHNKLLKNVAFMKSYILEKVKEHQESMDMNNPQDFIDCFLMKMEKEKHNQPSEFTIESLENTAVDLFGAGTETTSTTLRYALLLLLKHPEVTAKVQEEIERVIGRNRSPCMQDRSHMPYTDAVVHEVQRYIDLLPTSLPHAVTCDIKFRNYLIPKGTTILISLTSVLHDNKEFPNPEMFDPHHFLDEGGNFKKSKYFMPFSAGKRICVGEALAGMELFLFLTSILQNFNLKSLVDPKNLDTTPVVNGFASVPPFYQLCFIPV

[10] = Volume of distribution in Sprague-Dawley rat at 1 mg/kg, iv or 3 mg/kg, po by LC-ESI-MS/MS analysis; type: ADME, organism-based; conditions: in vivo
Procedure, shortened: (§3)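 Conscious 7-week-old male Sprague-Dawley rats on standard diet with free water. Dosing is 1 mg/kg iv bolus in N-methylpyrrolidin-2-one/PEG 200, or 3 mg/kg oral suspension in 0.5% aqueous methylcellulose. Blood is sampled at various time points after administration.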

[11] = Selectivity for inhibition of CYP2D6 (unknown origin) to IC50 for inhibition of CETP in human plasma
[12] = Clearance in Sprague-Dawley rat plasma at 1 mg/kg, iv or 3 mg/kg, po by LC-ESI-MS/MS analysis; type: ADME, organism-based; procedure, shortened: as §3
[13] = system: Rattus norvegicus; assay: Toxicity in cannulated Sprague-Dawley rat assessed as increase in mean arterial pressure at 5 mg/kg, iv by blood pressure transducer based method; type: organism-based; conditions: in vivo
[14] = system: Serum; assay: Drug uptake in lipoprotein deficient serum fraction of human serum from human donors with triglyceride levels ( 300-500 and >750 mg/dL) by LC-MS/MS method; type: ADME, cell-free; procedure, shortened: as §2
[15] = Selectivity for inhibition of CYP2C9 (unknown origin) to IC50 for inhibition of CETP in human plasma
[16] = molecular target: T2, Cholesteryl ester transfer protein (Homo sapiens) (UniProt P11597); assay: Inhibition of CETP activity in human serum at upto 1200 mg/dl serum triglyceride concentration by LC-MS/MS method; conditions: in the assay text read “fluorescence method” for “LC-MS/MS method”
T2 sequence (whole entry): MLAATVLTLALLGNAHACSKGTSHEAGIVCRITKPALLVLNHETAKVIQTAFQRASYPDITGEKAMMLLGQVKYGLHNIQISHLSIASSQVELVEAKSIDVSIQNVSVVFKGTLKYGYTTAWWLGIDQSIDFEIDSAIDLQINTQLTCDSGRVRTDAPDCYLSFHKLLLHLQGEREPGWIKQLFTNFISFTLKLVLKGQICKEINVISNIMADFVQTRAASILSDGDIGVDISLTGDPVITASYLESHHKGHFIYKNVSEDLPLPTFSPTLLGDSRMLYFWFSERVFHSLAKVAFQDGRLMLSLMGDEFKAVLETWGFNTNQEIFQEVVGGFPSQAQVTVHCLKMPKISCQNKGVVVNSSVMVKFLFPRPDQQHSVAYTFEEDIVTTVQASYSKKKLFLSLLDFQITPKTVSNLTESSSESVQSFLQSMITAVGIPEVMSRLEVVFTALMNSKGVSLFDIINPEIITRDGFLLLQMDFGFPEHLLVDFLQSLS
Procedure, shortened: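 Three human serum pools of differing triglyceride level. IC50 values are the mean of two replicates per pool.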

[17] = molecular target: T1, Cytochrome P450 3A4; assay: Inhibition of CYP3A4 (unknown origin) in the presence of testosterone; type: ADME
[18] = system: Serum; assay: Drug uptake in HDL fraction of human serum from human donors with triglyceride levels ( 300-500 and >750 mg/dL) by LC-MS/MS method; type: ADME, cell-free; procedure, shortened: as §2
[19] = system: Hamster; assay: Increase in HDL cholesterol levels in hamster plasma by HPLC size exclusion chromatography method relative to control; type: functional; conditions: Cricetinae; procedure, shortened: as §1
[20] = system: Serum; assay: Drug uptake in LDL fraction of human serum from human donors with triglyceride levels ( 300-500 and >750 mg/dL) by LC-MS/MS method; type: ADME, cell-free; procedure, shortened: as §2
[21] = system: Serum; assay: Drug uptake in lipoprotein deficient serum fraction of human serum from human donors with normal triglyceride levels (<150 mg/dL) by LC-MS/MS method; type: ADME, cell-free; procedure, shortened: as §2
[22] = Drug uptake in Syrian hamster adrenal tissue at 10 mg/kg, po dosed once daily for 14 days measured 24 hrs post last dose by LC-MS/MS method; type: ADME, organism-based, Mesocricetus auratus, Adrenal gland; conditions: in vivo
Procedure, shortened: (§4)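 Chow-fed hamsters dosed orally once daily for 14 days. Blood and ~100 mg adipose, adrenal and liver samples are taken 24 h after the final dose. Tissues are flash-frozen and stored at −80 °C. Total drug concentrations are measured by LC-MS/MS. Mean ± SEM, seven animals per group.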

[23] = molecular target: Cytochrome P450 2D6 (Homo sapiens, UniProt P10635); assay: Inhibition of CYP2D6 (unknown origin); type: ADME
Cytochrome P450 2D6, sequence (P10635 whole entry): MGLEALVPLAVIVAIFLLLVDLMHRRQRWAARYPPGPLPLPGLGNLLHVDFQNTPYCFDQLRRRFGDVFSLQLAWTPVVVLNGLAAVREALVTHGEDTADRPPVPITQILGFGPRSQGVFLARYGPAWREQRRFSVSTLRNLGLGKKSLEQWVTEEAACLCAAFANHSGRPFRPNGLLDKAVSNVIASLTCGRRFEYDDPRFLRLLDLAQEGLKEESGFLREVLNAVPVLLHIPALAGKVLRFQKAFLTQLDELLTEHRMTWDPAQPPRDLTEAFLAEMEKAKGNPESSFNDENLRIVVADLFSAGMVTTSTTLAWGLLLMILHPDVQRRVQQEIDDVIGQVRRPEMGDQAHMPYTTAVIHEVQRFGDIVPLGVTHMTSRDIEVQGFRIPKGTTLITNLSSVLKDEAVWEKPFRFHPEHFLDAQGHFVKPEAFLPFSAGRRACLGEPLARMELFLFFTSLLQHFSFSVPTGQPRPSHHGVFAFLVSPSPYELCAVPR

[24] = AUC (infinity) in Sprague-Dawley rat at 1 mg/kg, iv or 3 mg/kg, po by LC-ESI-MS/MS analysis; type: ADME, organism-based; conditions: in vivo; procedure, shortened: as §3
[25] = Drug uptake in Syrian hamster adipose tissue at 10 mg/kg, po dosed once daily for 14 days measured 24 hrs post last dose by LC-MS/MS method; type: ADME, organism-based, Mesocricetus auratus; conditions: in vivo; procedure, shortened: as §4
[26] = Oral bioavailability in Sprague-Dawley rat at 3 mg/kg by LC-ESI-MS/MS analysis; type: ADME, organism-based; conditions: in vivo; procedure, shortened: as §3
[27] = system: Serum; assay: Drug uptake in HDL fraction of human serum from human donors with normal triglyceride levels (<150 mg/dL) by LC-MS/MS method; type: ADME, cell-free; procedure, shortened: as §2
[28] = system: NCI-H295R; assay: Toxicty in human NCI-H295R cells assessed as increase in aldosterone levels at 0.1 to 10000 nM after 24 hrs by scintillation proximity assay; type: toxicity, cell-based; conditions: 10 µM
[29] = Drug uptake in Syrian hamster plasma at 10 mg/kg, po dosed once daily for 14 days measured 24 hrs post last dose by LC-MS/MS method; type: ADME, organism-based, Mesocricetus auratus; conditions: in vivo; procedure, shortened: as §4
[30] = Half life in Sprague-Dawley rat at 1 mg/kg, iv or 3 mg/kg, po by LC-ESI-MS/MS analysis; type: ADME, organism-based; conditions: in vivo; procedure, shortened: as §3
[31] = system: Serum; assay: Drug uptake in LDL fraction of human serum from human donors with normal triglyceride levels (<150 mg/dL) by LC-MS/MS method; type: ADME, cell-free; procedure, shortened: as §2
[32] = system: Rattus norvegicus; assay: Toxicity in cannulated Sprague-Dawley rat assessed as increase in plasma aldosterone levels at 5 mg/kg, iv by radioimmunoassay; type: organism-based; conditions: in vivo
[33] = system: Serum; assay: Drug uptake in triglyceride rich lipoprotein fraction of human serum from human donors with triglyceride levels ( 300-500 and >750 mg/dL) by LC-MS/MS method; type: ADME, cell-free; procedure, shortened: as §2
[34] = system: Syrian golden hamster; assay: Reduction in LDL cholesterol level in Syrian hamster plasma at 0.3 and 10 mg/kg, po dosed once daily for 2 weeks and measured 24 hrs post last dose by HPLC size exclusion chromatography method relative to control; type: functional, organism-based; conditions: Mesocricetus auratus; procedure, shortened: as §1
[35] = system: Syrian golden hamster; assay: Increase in HDL cholesterol level in Syrian hamster plasma at 0.3 and 10 mg/kg, po dosed once daily for 2 weeks and measured 24 hrs post last dose by HPLC size exclusion chromatography method relative to control; type: functional, organism-based; conditions: Mesocricetus auratus; procedure, shortened: as §1

logD [2]: 5.2
IC50 [4]: 10.6 µM
PPB [6]: 99.4%
Drug uptake [8]: Active
IC50 [9]: 19 µM
Vd [10]: 0.57 L/kg
clearance [12]: 1.5 mL/min/kg
Drug uptake [14]: Active
inhibition [16]: Active
IC50 [17]: > 50 µM
Drug uptake [18]: Active
Drug uptake [20]: Active
Drug uptake [21]: Active
Drug uptake [22]: Not Active
IC50 [23]: 31 µM
AUC(0-inf) [24]: 27.2 µM·h
Drug uptake [25]: Not Active
bioavailability [26]: 43%
Drug uptake [27]: Active
Drug uptake [29]: Active
half-life [30]: 5.8 h
Drug uptake [31]: Active
Drug uptake [33]: Active
SMILES: CC[C@@H]1C[C@H](N(Cc2cc(C(F)(F)F)cc(C(F)(F)F)c2)c2ncc(-c3cnn(C)c3)cn2)C[C@H](CC)N1C(=O)O[C@H]1CC[C@H](C(=O)O)CC1
Selectivity ratio [1]: >170
inhibition [3]: Active
Activity [5]: Dose-dependent effect
inhibition [7]: Active
Selectivity ratio [11]: >170
Activity [13]: Non-Toxic
Selectivity ratio [15]: >170
Activity [19]: Dose-dependent effect
Activity [28]: Non-Toxic
Activity [32]: Non-Toxic
Activity [34]: Active
Activity [35]: Dose-dependent effect
